From PubChem BioAssay
An excerpt weighted towards active compounds, which were near 4.3% of everything screened.
TAAR1 antag = human TAAR1 antagonism; Q96RJ0; CHO RD-HGA16 TAAR1, Fluo-8 calcium fluorescence, antagonist; inhibition, % at 3 µM; 360,000 compounds, 1.5% hits; AID 624466;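 active = inhibition above a per-plate cutoff, the mean inhibition of test compounds on that plate plus 3 SD, cut at about 49% in these data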;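 also: 0% = DMSO plus EC80 beta-PEA response and 100% = DMSO alone without agonist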
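test system = CHO RD-HGA16 cells bearing hTAAR1 | replication = singlicate | controls = DMSO-only wells and EC80 β-PEA-stimulated wells | reagent = EC80 β-phenethylamine stimulus | read-out basis = percent inhibition of PEA-evoked calcium signal, max/basal emission ratio | schedule = seeding 17-24 h prior, 75-min 37 °C, 30-min RT dye loading | signal = kinetic Fluo-8 calcium fluorescence measurement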
OX1R antag-1 = antagonists of human orexin 1 receptor (OX1R). inhibition, % at 6.6 µM. O43613. OX1R-expressing cells, FRET antagonist read-out. 330,000 compounds, 1.8% hits; in the data active = inhibition mostly above about 38%, no sharp cut-off; inactive = mostly below about 40%;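 also: 0% = agonist challenge alone and 100% = reference antagonist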
Target sequence (O43613 whole entry, looked up): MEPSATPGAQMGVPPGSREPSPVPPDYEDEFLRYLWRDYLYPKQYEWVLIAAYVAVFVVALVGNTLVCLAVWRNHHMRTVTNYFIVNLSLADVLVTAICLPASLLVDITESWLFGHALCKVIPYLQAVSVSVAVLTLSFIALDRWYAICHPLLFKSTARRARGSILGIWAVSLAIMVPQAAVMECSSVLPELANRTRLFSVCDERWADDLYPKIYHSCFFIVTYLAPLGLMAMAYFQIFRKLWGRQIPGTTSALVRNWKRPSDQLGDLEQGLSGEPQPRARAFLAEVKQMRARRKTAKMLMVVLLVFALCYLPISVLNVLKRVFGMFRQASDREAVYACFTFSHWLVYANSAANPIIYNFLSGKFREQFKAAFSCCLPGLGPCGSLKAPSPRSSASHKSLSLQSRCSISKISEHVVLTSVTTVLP
TAAR1 ag = human TAAR1 agonism. 360,000 compounds, 0.99% hits. activation, % at 3 µM. CHO RD-HGA16 TAAR1, Fluo-8 calcium fluorescence; vehicle wells 0%, saturating PEA agonist 100%. Q96RJ0. AID 624467;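 active = activation above the mean activation of all test compounds in the run plus 3 SD, cut at about 38% in these data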
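Signal – calcium-sensitive Fluo-8 signal, excitation 470-495, emission 515-575 nm · System – RD-HGA16 (CHO) cells co-expressing Gα16 and hTAAR1 · Incubation – 17-24 h seeding, 75 min 37 °C dye, 30 min RT · Compound dosing – 3 µM single concentration · Repeats – no replicates (n 1)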
GalR3 antag = human GalR3 antagonism | 360,000 compounds, 0.44% hits | HEK293 GalR3-CNG cAMP membrane potential fluorescence; galR3 body fused to GalR1 C-terminus | inhibition, % at 3 µM | O60755 | AID 651719;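 active = inhibition above the screen-wide average plus 3 SD, cut at about 13% in these data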;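 also: forskolin and galanin both at EC90 stimulate the cells; cAMP rise reported by CNG channel membrane potential dye signal; 0% = forskolin plus galanin with DMSO and 100% = forskolin alone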
Target sequence (O60755 1-299 limits assumed): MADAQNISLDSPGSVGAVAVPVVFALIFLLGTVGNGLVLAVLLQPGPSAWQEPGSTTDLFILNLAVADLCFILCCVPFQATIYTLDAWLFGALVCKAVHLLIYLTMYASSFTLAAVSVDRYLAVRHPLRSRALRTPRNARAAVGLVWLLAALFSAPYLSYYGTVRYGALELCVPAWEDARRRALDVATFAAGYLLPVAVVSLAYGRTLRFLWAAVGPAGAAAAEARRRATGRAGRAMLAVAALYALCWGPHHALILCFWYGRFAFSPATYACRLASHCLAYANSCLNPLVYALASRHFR
CHO parental Ca = counter-screen: ATP calcium response change in parental CHO cells; parental CHO-K1, ATP-induced calcium, Fluo-8 fluorescence; inhibition, % at 5.6 µM; 330,000 compounds, 0.63% hits; AID 463079;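 active = inhibition above that plate's mean sample inhibition plus 3 SD, cut at about 26% in these data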;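 also: 0% = ATP-challenged DMSO wells and 100% = DMSO wells without ATP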
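Test system: untransfected parental CHO cell line; also added: ATP stimulus; dosing: 5.6 µM, single dose; signal: calcium-sensitive Fluo-8 fluorescence; measure: percent inhibition of ATP-evoked calcium rise, normalized to controls; benchmarks: low control ATP plus DMSO, high control DMSO only; replication: one well per compound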
OX1R antag-2 = human HCRTR1 antagonism; O43613; CHO/OX1R cells, Fluo-8 calcium fluorescence, orexin A; inhibition, % at 5 µM; 330,000 compounds, 0.43% hits;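 active = inhibition above its plate's threshold, mean inhibition of all tested compounds on the plate plus 3 SD, cut at about 37% in these data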;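 also: 0% = orexin A challenge wells and 100% = SB-334867-A antagonist wells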
TAAR1 ag conf = human TAAR1 agonism, confirmed. shares compounds with TAAR1 ag. CHO RD-HGA16 TAAR1, Fluo-8 calcium fluorescence; scaled: DMSO 0%, maximal phenethylamine 100%. activation, % at 3 µM. 2,400 compounds, 82% hits. AID 651783;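 active = activation above a cutoff set at the run's mean compound activation plus 3 SD, cut at about 39% in these data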
Ga16 nonsel ag = nonselective agonist in parental cells, TAAR1 agonist counter-screen; shares compounds with TAAR1 ag; CHO-Ga16 parental, Fluo-8 calcium fluorescence; normalized to maximal ATP response, DMSO zero; activation, % at 3 µM; 2,400 compounds, 50% hits; AID 651787;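 active = activation above the run cutoff, the mean activation over all tested wells plus 3 SD, cut at about 12% in these data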;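 also: 0% = DMSO wells and 100% = maximal ATP response on the peak over basal ratio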
TAAR1 desensitize = TAAR1 response desensitization, agonist counter-screen | shares compounds with TAAR1 ag | 2,400 compounds, 46% hits | CHO RD-HGA16 hTAAR1, Fluo-8 calcium, beta-PEA response inhibition | AID 651951 | inhibition, % at 3 µM;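 active = inhibition above the run cutoff, the mean inhibition of all test compounds plus 3 SD, cut at about 49% in these data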;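 also: beta-PEA stimulus applied at its EC80; loss of beta-PEA calcium signal after compound pretreatment read as receptor desensitization; 0% = DMSO with beta-PEA at EC80 and 100% = DMSO alone without agonist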
Ga16 antag count = counter-screen for TAAR1 agonists: nonselective Ga16 antagonists; shares compounds with TAAR1 ag; CHO-Ga16 ATP-induced calcium, Fluo-8 fluorescence; inhibition, % at 3 µM; 2,400 compounds, 39% hits;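 active = inhibition above the plate's mean compound inhibition plus 3 SD, computed per plate, cut at about 22% in these data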;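 also: 0% = EC80 ATP with DMSO and 100% = DMSO wells without ATP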
An asterisk follows results filed as active.

`OCCNc1ncnc2c1c(-c1ccccc1)c(-c1ccccc1)n2Cc1ccco1` gave TAAR1 antag 12, OX1R antag-1 29, TAAR1 ag 21, GalR3 antag -4, CHO parental Ca -19 and OX1R antag-2 -22.
COc1cc(OC)cc(-c2c(C#Cc3ccsc3)c3cc(-c4cccc5[nH]ccc45)ccc3n2C)c1 was read as TAAR1 antag 4, OX1R antag-1 4, TAAR1 ag 9, GalR3 antag 1, CHO parental Ca 0 and OX1R antag-2 10.
CC1(c2ccc(OC(F)F)cc2)NC(=O)N(CC(=O)Nc2ccc(F)cc2)C1=O (configuration not stated) was read as TAAR1 antag 33, OX1R antag-1 10, TAAR1 ag 78*, GalR3 antag -10, CHO parental Ca 15, OX1R antag-2 23, TAAR1 ag conf 107*, Ga16 nonsel ag 47*, TAAR1 desensitize 78* and Ga16 antag count 46*.
For Cc1ccc(NS(=O)(=O)c2ccc(NC(=O)N3CCCCC3)cc2)cc1 the results were TAAR1 antag -4, OX1R antag-1 -2, TAAR1 ag 52*, GalR3 antag -4, CHO parental Ca -3, OX1R antag-2 1, TAAR1 ag conf 46*, Ga16 nonsel ag 14*, TAAR1 desensitize 15 and Ga16 antag count 21.
`CC(NC(=O)c1cc(COc2ccccc2)on1)c1nccs1` (configuration not stated) gave TAAR1 antag -11, OX1R antag-1 9, TAAR1 ag -1, GalR3 antag -3, CHO parental Ca -12 and OX1R antag-2 -5.
`CCCCC1CC2=C(C(=O)OC(C)(C)O2)C(c2cccc3ccccc23)O1` (configuration not stated) gave TAAR1 antag 31, TAAR1 ag 2 and GalR3 antag -8.
For COCc1cc(C)nc2sc(C(=O)Nc3ccc(OC)cc3)c(N)c12 the results were TAAR1 antag -3, OX1R antag-1 32, TAAR1 ag 0, GalR3 antag -10, CHO parental Ca -14 and OX1R antag-2 -26.
O=C(Nc1ccccc1)Nc1nccs1 was read as TAAR1 antag 18, OX1R antag-1 4, TAAR1 ag 47*, GalR3 antag -3, CHO parental Ca -1, OX1R antag-2 -3, TAAR1 ag conf 85*, Ga16 nonsel ag 3, TAAR1 desensitize 49* and Ga16 antag count 7.
For Cc1ccc(OCC(=O)Nc2ccc(NC(=O)c3ccccc3)c(C)c2)cc1 the results were TAAR1 antag 44, TAAR1 ag 44*, GalR3 antag -1, TAAR1 ag conf 52*, Ga16 nonsel ag 21*, TAAR1 desensitize 63* and Ga16 antag count 19.
For Cn1c(=O)c2c(nc(N3CCCCCC3)n2Cc2cccc3ccccc23)n(C)c1=O the results were TAAR1 antag 11, OX1R antag-1 9, TAAR1 ag 66*, GalR3 antag 2, CHO parental Ca -27, OX1R antag-2 -30, TAAR1 ag conf 72*, Ga16 nonsel ag 42*, TAAR1 desensitize 35 and Ga16 antag count 28*.
Screening COc1ccc(-n2c(C)cc(C(=O)CN3C(=O)NC4(CCCc5sccc54)C3=O)c2C)cc1 (configuration not stated) returned TAAR1 antag 4, OX1R antag-1 41, TAAR1 ag 2, GalR3 antag -5, CHO parental Ca -16 and OX1R antag-2 -19.
For Cc1cc(N/N=C/c2ccccc2O)nc(N2CCOCC2)n1 the results were TAAR1 antag 42, OX1R antag-1 5, TAAR1 ag 43*, GalR3 antag -5, CHO parental Ca 13, OX1R antag-2 -18, TAAR1 ag conf 66*, Ga16 nonsel ag 2, TAAR1 desensitize 82* and Ga16 antag count 17.
`O=C(CSc1nnnn1-c1ccccc1)Nc1ccc(Cl)cc1` gave TAAR1 antag -9, OX1R antag-1 11, TAAR1 ag 4, GalR3 antag -4, CHO parental Ca -8 and OX1R antag-2 -2.
`COc1ccc(NC(=O)CN(C)CC(=O)c2[nH]c(C)c(C(C)=O)c2C)cc1` gave TAAR1 antag -26, OX1R antag-1 6, TAAR1 ag 6, GalR3 antag -6, CHO parental Ca -6 and OX1R antag-2 -1.
`O=c1[nH]c(=O)n(-c2ccccc2)c2c1C(C(F)(F)F)(C(F)(F)F)N=C(CCC1CCCCC1)N2` gave TAAR1 antag -2, OX1R antag-1 -5, TAAR1 ag 47*, GalR3 antag -2, CHO parental Ca -23, OX1R antag-2 -12, TAAR1 ag conf 101*, Ga16 nonsel ag 70*, TAAR1 desensitize 95* and Ga16 antag count 52*.
Screening COc1cccc(NC(=O)CN(C)C(=O)CC2CCCC2)c1 returned TAAR1 antag -18, TAAR1 ag 4 and GalR3 antag -4.
CN(C)c1ccc(-n2cc3c(=O)n(C)c(=O)n(C)c3c2)cc1 was read as TAAR1 antag -14, OX1R antag-1 29, TAAR1 ag 0, GalR3 antag 1, CHO parental Ca -12 and OX1R antag-2 -16.
COc1cc(C=NCC2OCCc3ccccc32)cc(OC)c1 (configuration not stated) was read as OX1R antag-1 6, GalR3 antag 2, CHO parental Ca -3, OX1R antag-2 -22, Ga16 nonsel ag 0 and Ga16 antag count 9.
`CC(C)(C)c1ccc(C(=O)Nc2ccccc2Cl)cc1` gave TAAR1 antag 25, OX1R antag-1 7, TAAR1 ag 29, GalR3 antag -6, CHO parental Ca -16 and OX1R antag-2 -23.
Screening COc1ccc(-c2cc(C(=O)Nc3ccccc3O)c3ccccc3n2)cc1OC returned TAAR1 antag 34, OX1R antag-1 7, TAAR1 ag 14, GalR3 antag -5, CHO parental Ca -22 and OX1R antag-2 -9.
